Measurements: ChEMBL document CHEMBL4513216, “Probing the Open Global Health Chemical Diversity Library for Multistage-Active Starting Points for Next-Generation Antimalarials” (ACS Infect Dis, 2020)

Experiment: Toxicity liver stage against HepG2, at 10uM
Type: cell-based
Design: test concentration 10 uM, cell line HepG2-A16-CD81EGFP
Settings: human, HepG2-A16-CD81EGFP cells; read-out: INHIBITION
Summary of the method: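 Uninfected HepG2-A16-CD81EGFP cells, 3 × 10^3 per well, 1536-well, plated on prespotted compound at 10 μM final, parasite-free screening media added to match infected plates; puromycin 10 μM positive, DMSO 0.5% negative; run in parallel with 48 h PbLuc assay at 37 °C, 5% CO2; viability by CellTiter-Glo luminescence, normalized to controls.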

SMILES	cytotoxicity at 10 µM
Cc1ccc(C(=O)Nc2ccccc2F)n1C	0.339%
CC(=O)N1N=C(c2ccccc2)OC1C(=O)NCCc1ccc(Cl)cc1 (centres undefined)	3.68%
O=C(c1ccccn1)N1CC(S(=O)(=O)c2ccc(Cl)cc2)C1	-12%
Cc1ccc(S(=O)(=O)Nc2cnn(C3CCOCC3)c2)cc1C	13.5%
O=C(NC1CC1)N1CCCC2(CCNC2=O)C1 (centres undefined)	3%
Cn1ccc(C(=O)N2CCCCC23CC(=O)N(Cc2ccccc2)C3)n1 (centres undefined)	3.64%
CC[C@@H]1N(Cc2cc(OC)cc(OC)c2)CCC[C@]12CCC(=O)N2C	11.8%
CCN(CC)Cc1nc2c(o1)CN(C(=O)c1ccc3ncccc3c1)C2	6.01%
Cc1cnc(N2C[C@@H]3[C@@H](C(=O)NC(C)C)CCS(=O)(=O)[C@@H]3C2)nc1	-130%
O=C(C1CCSCC1)N1CCC2(CC1)COC(COCC1CC1)C2 (centres undefined)	2.56%
Cc1nc(N2CCOCC2)nc2c1COCC21CCN(CC(C)C)C1 (centres undefined)	-128%
CN(C)C(=O)c1n[nH]c2c1CCN(Cc1nccs1)C2	-139%
COCC1c2nnn(CC3CC3)c2CCN1C(=O)c1cccn1C (centres undefined)	-133%
O=C(COC[C@@H]1CC[C@H]2[C@H](CCN2Cc2ccco2)O1)N1CCCC1	-161%
O=C1CC(c2ccc(C(=O)O)cc2)c2ncn(-c3ccccc3F)c2N1 (centres undefined)	-3.51%
O=C(Cc1cccs1)N1C[C@@H]2COC[C@]2(COc2cccnc2)C1	-21.1%
CCCc1nnsc1C(=O)N1CCCC1(C)C(=O)N1CCOCC1 (centres undefined)	12%
CC1CCc2nn(CCNC(=O)c3cccs3)c(=O)cc2C1 (centres undefined)	17%
Cn1cncc1CN1CCOC(Cc2ccccc2)C1 (centres undefined)	9.43%
CNc1ncc(CN(C)C2CCN(C(C)C)CC2)cn1	-3.14%
Cc1noc(C)c1-c1nc(NCCN(C)C)ncc1-c1cnccn1	-9.03%
CN(C)Cc1cnn(-c2ccccc2C(=O)N(C)Cc2ccccc2)c1	-6.54%

SMILES	cytotoxicity at 10 µM
COc1ccc(CN(C)[C@@H]2CN(C(=O)c3ccnn3C)C[C@H]2O)cc1	-13.5%
Cc1ccc(C)c(C(O)Cn2cc(Cl)c(=O)[nH]c2=O)c1 (centres undefined)	-6.81%
CC(C)COCCC(=O)Nc1cc(-n2nnnc2C2CC2)ccc1F	7.57%
COC(C)c1cccc(NCc2cccc(O)c2)c1 (centres undefined)	-0.334%
CN(C)Cc1ccc(C(N)=O)cc1NC(=O)c1cccc(C#N)c1	1.12%
COc1ccccc1C(C)(C)NC(=O)c1cc(NC(C)=O)ccc1F	-137%
COC(=O)c1cccc(S(=O)(=O)NCC(c2ccco2)N2CCCC2)c1 (centres undefined)	-1.74%
Cn1cccc1C(=O)COc1ccc(S(N)(=O)=O)cc1	12.4%
COc1cc(Br)c(CNc2ccn(CCC(N)=O)n2)cc1OC	-2.87%
Cc1nc2n(n1)CC(NCc1ccc(Cl)c3cccnc13)CC2 (centres undefined)	-8.81%
CCCNC1(c2ccc(Cl)cc2)CCOCC1	-0.0529%
O=C(CNC(=O)C1CC1)NCc1ccc(Cl)s1	-3.12%
CN(CCCNC(=O)c1ccccc1OCC(N)=O)CC(F)(F)F	-7.53%
CC(C)(C)n1ncc2c(=O)[nH]c(N3CCN(CC(F)F)CC3)nc21	-7.8%
COc1ccc(C)cc1CC(=O)Nc1cc(C)n[nH]1	0.503%
NC(=O)C1CCN(CC(=O)NCCc2c(F)cccc2F)CC1	-7.14%
NC(=O)N1CCCN(CC(=O)NCCc2c(F)cccc2F)CC1	-5.15%
O=C(NCC(F)(F)F)C1CCCN(Cc2ccno2)C1 (centres undefined)	-4.13%
CCc1cnc(CN(C)C(=O)NC2CCN(c3ccccc3)C2)s1 (centres undefined)	-2.12%
Cc1cc(C)n(CC2CCCN2CC(=O)Nc2nnc(C)s2)n1 (centres undefined)	5.29%
NC(=O)COc1ccc(C(=O)NCCc2ccco2)cc1	10.1%
CCOC(=O)N1CCN(C(=O)c2cc(-c3ccccc3F)on2)CC1	1.14%

SMILES	cytotoxicity at 10 µM
CC(C)OCCC(=O)Nc1c(-c2ccc(F)cc2)ncn1C	-3.41%
Cc1[nH]c(=O)sc1S(=O)(=O)N1CCCC1C(=O)NCc1ccsc1 (centres undefined)	2.78%
NC(=O)C1CCN(C(=O)CCCc2ccc(Cl)c(Cl)c2)CC1	5.34%
Cc1cc(N2CCCCC2Cn2nc(C)cc2C)n2ncnc2n1 (centres undefined)	-1.38%
CC(C)Cc1nnc(NCc2ccsc2)o1	-0.699%
CS(=O)(=O)CCC(=O)NC1CC(c2ccccc2Cl)C1 (centres undefined)	-4.19%
CC(Sc1n[nH]c(-c2ccc3c(c2)CCC3)n1)C(N)=O (centres undefined)	-0.665%
COc1cccc(N2CCC(CNC(=O)N(C)Cc3ccco3)C2)c1 (centres undefined)	-130%
COC(=O)c1ccc(CNC(C)c2ccc(S(C)(=O)=O)cc2)cc1 (centres undefined)	5.21%
O=C1C(Sc2nc(=O)ccn2C2CC2)CCN1c1ccccc1 (centres undefined)	1.27%
CCOCCN1CCN(CC(O)c2ccc(C)c(C)c2)CC1 (centres undefined)	-6.33%
COCCNC(=O)Cn1cc(NC(=O)c2ccc(C(C)(C)C)cc2)cn1	-9.94%
O=C(Nc1ccc(-n2cncn2)c(F)c1)C1CCN(C(=O)C2CC2)CC1	-2.83%
Cc1ccc(C(=O)NCCCC2(C3OCCO3)CCOCC2)cc1C	1.48%
C[C@@H]1CN(C(=O)c2ccc(Br)cc2F)CC(C(N)=O)O1 (some centres undefined)	-2.74%
Cc1c(C(=O)NCC(C)(C)S(C)(=O)=O)cccc1-c1ccccn1	2.07%
COCC(=O)N1CCC(Nc2ccnc3ccc(Cl)cc23)CC1	5.78%
CCOc1ccnc(N2CCN(C(=O)CCc3cnn(C)c3)CC2)n1	7.58%
NC(=O)CN(C(=O)c1cccc(C(F)(F)F)c1)C1CCCC1	-0.296%
COc1ccc(OC)c(CN(C)c2ncc(S(N)(=O)=O)s2)c1	5.8%
O=C(Nc1nccs1)N1CCCC(N2CCNC2=O)C1 (centres undefined)	-20.7%
C[C@@H]1CN(C(=O)CCc2cnn(C)c2)CC[C@@]1(O)C1CCOCC1	-0.872%

SMILES	cytotoxicity at 10 µM
CC(C)c1cc(C(=O)NCCn2nnc3ccccc32)no1	-1.95%
CCOC(=O)c1n[nH]cc1CN1CCOC(Cc2ccccc2)C1 (centres undefined)	-5.35%
NC(=O)CN1CCC(C(=O)NCCc2nc(-c3ccccc3)cs2)CC1	-7.85%
CN(C)C(=O)CCN1CC(c2ccccc2)(c2ccccc2)CCC1=O	0.284%
CC1(c2ccccc2)CCC(=O)N(CCN2CCCOC2=O)C1 (centres undefined)	-3.99%
O=C(O)CSc1nnc(-c2ccn[nH]2)n1-c1ccccc1Cl	0.276%
CCCn1cnnc1CNC(=O)CC1C(=O)NCCN1CC(C)(C)C (centres undefined)	-0.798%
COCCN1CCN(C(=O)c2ccc(C)cc2F)[C@H]2CS(=O)(=O)C[C@H]21	-11.4%
CCCS(=O)(=O)c1ncc(CN2CCC(C)CC2)n1CC1CCCO1 (centres undefined)	-5.12%
O=C(Nc1cccc2ccccc12)N1CCC(N2CCSCC2)CC1	-1.86%
Cc1c[nH]c(CN(C)C(=O)C(C)(C)NC(=O)c2cccs2)n1	3.08%
CCC(CC)n1nc(C)cc1NC(=O)C1CCCO1 (centres undefined)	-0.951%
CCc1cc(C(=O)N2CCC3(CCCN(CC4CC4)C3=O)C2)cs1 (centres undefined)	-164%
COCCN1CCCC2(CCN(c3nccnc3N(C)C)C2)C1=O (centres undefined)	-0.525%
Cc1nc2c(c(=O)n1C)CN(C(=O)C1CCCN(C3CCCC3)C1)C2 (centres undefined)	-8.67%
O=C(NCc1nc[nH]n1)c1cc(COc2cccc(C(F)(F)F)c2)[nH]n1	-3.26%
O=C(NCCc1csc(-c2ncccn2)n1)c1cnn2c1CCCC2	-3.88%
CCc1ccc2nc(C)cc(C(=O)NC3CCC(=O)N(C)C3)c2c1 (centres undefined)	-5.85%
c1coc(-c2nc3c(c(N4CCCN5CCC[C@H]5C4)n2)CCNCC3)c1	-9.88%
COc1cccc2c1OCC(CNC(=O)CSc1ccccn1)C2 (centres undefined)	-135%
COc1ccc(OC)c(NC(=O)c2cc3c([nH]c2=O)CCCC3=O)c1	-0.607%
CN1CCc2[nH]cnc2C12CCN(C(=O)c1noc3c1CCCC3)CC2	8.71%

SMILES	cytotoxicity at 10 µM
Cc1ccc(NC2CCN(C(=O)c3sccc3C3CC3)CC2)nn1	-4.51%
CC(=O)NCc1ccc(C(=O)N2CCCC2c2c(C)nn(C)c2C)o1 (centres undefined)	-11.3%
Cc1ccc(CC(=O)N2CCN(CC(C)O)CC2)cn1 (centres undefined)	-2.37%
Cc1ccccc1C1CCCN1Cc1nc2c(cnn2C)c(=O)[nH]1 (centres undefined)	-12%
c1cncc(-c2noc(CN3CCCC(Cn4cncn4)C3)n2)c1 (centres undefined)	-2.18%
Cn1c(NCC(O)c2ccc(F)c(F)c2)c(C#N)c(=O)n(C)c1=O (centres undefined)	-19.9%
COc1ccccc1CNC(=O)N1CCN(Cc2cc(C)on2)CC1	-9.07%
CNC(=O)CN1CCC(NC(=O)Cc2ccc3c(c2)OCCO3)CC1	-18.3%
Cc1cc(C)n(CC2CCCN2C(=O)c2ccc3nncn3c2)n1 (centres undefined)	2.01%
Cc1cccc(C)c1OCC(=O)N1CCOCC1c1ncon1 (centres undefined)	-17%
CC(C)c1nc(CN2CCN(Cc3ccccn3)CC2)cs1	-4.41%
Cc1nc2ccccc2nc1CN1CCCC(Cn2cncn2)C1 (centres undefined)	-4.57%
Fc1ccc(COCC2CCN(Cc3ccccn3)CC2)cc1	-2.67%
Cc1nc(CO[C@@H]2CN(Cc3nccs3)[C@@H]3COC[C@@H]32)cs1	-3.03%
COc1cc(CNCC(O)c2ccccc2)cc2c1OCO2 (centres undefined)	-13%
O=C1[C@H]2CN(Cc3ccccc3)C[C@H]2CN1CCN1CCCC1	-3.84%
CS(=O)(=O)NC[C@@H]1OC[C@H]2CN(Cc3ccccc3)CC[C@H]21	4.82%
c1ccc(N2CCC3(CCCN(c4ncccn4)C3)C2)nc1 (centres undefined)	-133%
Cc1ccc(NS(=O)(=O)C=c2[nH]c(=O)n3cccc3c2=O)cc1	-10.7%
CC(=O)c1ccc(C(=O)N2C[C@H]3CC[C@@H](C2)N(Cc2ccccc2)C3)s1	-13.3%
Cc1cnc(C(=O)N2C[C@@H]3CC[C@H]2CN(c2cnccn2)C3)cn1	10.1%
